From ChEMBL document CHEMBL4265871, “Novel alkylated azoles as potent antifungals” (Eur J Med Chem, 2017)
≈ marks a conversion by molar mass, not a printed value.

What was measured:
[1] = test system: Candida albicans; experiment: Antifungal activity against Candida albicans ATCC 10231 incubated for 48 hrs by modified CLSI M27-A3 protocol based method; format: functional; conditions: ATCC 10231, 48 h; for MIC: read-out: MIC100
Procedure, shortened: (§1)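 For C. albicans ATCC 10231, C. krusei ATCC 6258 and C. parapsilosis ATCC 22019, MIC-0 was read, meaning complete growth inhibition. For azole controls, MIC-2 (50% growth inhibition) was reported instead. Caspofungin and voriconazole were tested here; other controls came from earlier work.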

[2] = test system: Candida albicans; experiment: Antifungal activity against Candida albicans ATCC 64124 incubated for 48 hrs by modified CLSI M27-A3 protocol based method; format: functional; conditions: ATCC 64124, 48 h
[3] = test system: Candida albicans; experiment: Antifungal activity against ITC and FLC-susceptible Candida albicans ATCC MYA-2876 incubated for 48 hrs by modified CLSI M27-A3 protocol based method; format: functional; conditions: ATCC MYA-2876, 48 h
Procedure, shortened: (§2)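 Because these Candida strains show trailing growth, MIC-2 was read, meaning 50% growth inhibition. Caspofungin and voriconazole were tested here; other controls came from earlier work.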

[4] = test system: Candida albicans; experiment: Antifungal activity against ITC and FLC-resistant Candida albicans ATCC MYA-90819 incubated for 48 hrs by modified CLSI M27-A3 protocol based method; format: functional; conditions: ATCC MYA-90819, 48 h
[5] = test system: Candida albicans; experiment: Antifungal activity against ITC and FLC-susceptible Candida albicans ATCC MYA-2310 incubated for 48 hrs by modified CLSI M27-A3 protocol based method; format: functional; conditions: ATCC MYA-2310, 48 h
[6] = test system: Candida albicans; experiment: Antifungal activity against ITC and FLC-resistant Candida albicans ATCC 1237 incubated for 48 hrs by modified CLSI M27-A3 protocol based method; format: functional; conditions: ATCC 1237, 48 h; procedure, shortened: as §2
[7] = test system: Candida albicans; experiment: Antifungal activity against ITC and FLC-resistant Candida albicans ATCC MYA-1003 incubated for 48 hrs by modified CLSI M27-A3 protocol based method; format: functional; conditions: ATCC MYA-1003, 48 h; procedure, shortened: as §2
[8] = test system: Nakaseomyces glabratus; experiment: Antifungal activity against Candida glabrata ATCC 2001 incubated for 48 hrs by modified CLSI M27-A3 protocol based method; format: functional; conditions: ATCC 2001, 48 h
[9] = test system: Pichia kudriavzevii; experiment: Antifungal activity against Candida krusei ATCC 6258 incubated for 48 hrs by modified CLSI M27-A3 protocol based method; format: functional; conditions: ATCC 6258, 48 h; for MIC: read-out: MIC100; procedure, shortened: as §1
[10] = test system: Candida parapsilosis; experiment: Antifungal activity against Candida parapsilosis ATCC 22019 incubated for 48 hrs by modified CLSI M27-A3 protocol based method; format: functional; conditions: Lodderomyces parapsilosis, ATCC 22019, 48 h; for MIC: read-out: MIC100; procedure, shortened: as §1
[11] = test system: Aspergillus flavus; experiment: Antifungal activity against Aspergillus flavus ATCC MYA-3631 incubated for 48 hrs by CLSI M38-A2 protocol based method; format: functional; conditions: ATCC MYA-3631, 48 h; for MIC: read-out: MIC100
[12] = test system: Aspergillus nidulans; experiment: Antifungal activity against Aspergillus nidulans ATCC 38163 incubated for 48 hrs by CLSI M38-A2 protocol based method; format: functional; conditions: ATCC 38163, 48 h; for MIC: read-out: MIC100
[13] = test system: Aspergillus terreus; experiment: Antifungal activity against Aspergillus terreus ATCC MYA-3633 incubated for 48 hrs by CLSI M38-A2 protocol based method; format: functional; conditions: ATCC MYA-3633, 48 h; for MIC: read-out: MIC100
[14] = Hemolytic activity in mouse erythrocytes assessed as hemolysis level at 1.95 ug/ml incubated for 1 hr at 37 degC; format: ADME, cell-based, Erythrocyte; conditions: read-out: Activity
Procedure, shortened: (§3)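 Mouse erythrocytes incubated 1 h at 37 °C with test agents over 1.95 to 125 µg/mL. Percent lysis is read for each concentration.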

[15] = Hemolytic activity in mouse erythrocytes assessed as hemolysis level at 3.9 ug/ml incubated for 1 hr at 37 degC; format: ADME, cell-based, Erythrocyte; conditions: read-out: Activity; procedure, shortened: as §3
[16] = Hemolytic activity in mouse erythrocytes assessed as hemolysis level at 7.8 ug/ml incubated for 1 hr at 37 degC; format: ADME, cell-based, Erythrocyte; conditions: read-out: Activity; procedure, shortened: as §3
[17] = Hemolytic activity in mouse erythrocytes assessed as hemolysis level at 15.6 ug/ml incubated for 1 hr at 37 degC; format: ADME, cell-based, Erythrocyte; conditions: read-out: Activity; procedure, shortened: as §3
[18] = Hemolytic activity in mouse erythrocytes assessed as hemolysis level at 31.3 ug/ml incubated for 1 hr at 37 degC; format: ADME, cell-based, Erythrocyte; conditions: read-out: Activity; procedure, shortened: as §3
[19] = Hemolytic activity in mouse erythrocytes assessed as hemolysis level at 125 ug/ml incubated for 1 hr at 37 degC; format: ADME, cell-based, Erythrocyte; conditions: read-out: Activity; procedure, shortened: as §3
[20] = in vitro; conditions: mouse, erythrocyte
[21] = test system: A549; experiment: Toxicity in human A549 cells assessed as cell viability at 15.6 ug/ml incubated for 24 hrs by resazurin dye based assay; conditions: a549, 24 h
[22] = test system: BEAS-2B; experiment: Toxicity in human BEAS2B cells assessed as cell viability at 15.6 ug/ml incubated for 24 hrs by resazurin dye based assay

| Structure (SMILES) | MIC50 [2] [µM] | MIC50 [3] [µM] | MIC50 [4] [µM] | MIC50 [5] [µM] | MIC50 [6] [µM] | MIC50 [7] [µM] | MIC50 [8] [µM] | MIC [1] [µM] | MIC [9] [µM] | MIC [10] [µM] | MIC [11] [µM] | MIC [12] [µM] | MIC [13] [µM] | other results |
| --- | --- | --- | --- | --- | --- | --- | --- | --- | --- | --- | --- | --- | --- | --- |
| CCC(C)n1ncn(-c2ccc(N3CCN(c4ccc(OCC5COC(Cn6cncn6)(c6ccc(Cl)cc6Cl)O5)cc4)CC3)cc2)c1=O (configuration not stated) [ITRACONAZOLE] | > 88.6 | 11.1 (≈ 7.83 µg/mL) | 44.4 (≈ 31.3 µg/mL) | 44.4 (≈ 31.3 µg/mL) | 44.4 (≈ 31.3 µg/mL) | 44.4 (≈ 31.3 µg/mL) | 11.1 (≈ 7.83 µg/mL) | – | – | – | – | – | – | MIC50 [1]: 0.71 µM (≈ 0.501 µg/mL); MIC50 [9]: 0.68 µM (≈ 0.48 µg/mL); MIC50 [10]: 0.17 µM (≈ 0.12 µg/mL); MIC50 [11]: 0.68 µM (≈ 0.48 µg/mL); MIC50 [12]: 0.28 µM (≈ 0.198 µg/mL); MIC50 [13]: 1.4 µM (≈ 0.988 µg/mL) |
| CCC(O)(Cn1cncn1)c1ccc(F)cc1F (configuration not stated) | > 124 | 61.6 (≈ 15.6 µg/mL) | 124 (≈ 31.3 µg/mL) | > 124 | > 124 | 30.8 (≈ 7.8 µg/mL) | > 124 | 61.6 (≈ 15.6 µg/mL) | 30.8 (≈ 7.8 µg/mL) | 1.9 (≈ 0.481 µg/mL) | > 124 | 124 (≈ 31.3 µg/mL) | > 124 | – |
| CCC(O)(Cn1cncn1)c1ccc(Cl)cc1Cl (configuration not stated) | > 109 | 3.4 (≈ 0.973 µg/mL) | 0.84 (≈ 0.24 µg/mL) | 3.4 (≈ 0.973 µg/mL) | 3.4 (≈ 0.973 µg/mL) | 6.8 (≈ 1.95 µg/mL) | 13.6 (≈ 3.89 µg/mL) | 13.6 (≈ 3.89 µg/mL) | 3.4 (≈ 0.973 µg/mL) | < 0.1 | 54.5 (≈ 15.6 µg/mL) | 27.3 (≈ 7.81 µg/mL) | 13.6 (≈ 3.89 µg/mL) | – |
| CCCCCCCCCCCCC(O)(Cn1cncn1)c1ccc(F)cc1F (configuration not stated) | > 79.5 | 19.8 (≈ 7.79 µg/mL) | > 79.5 | 19.8 (≈ 7.79 µg/mL) | 19.8 (≈ 7.79 µg/mL) | > 79.5 | 2.5 (≈ 0.984 µg/mL) | > 79.5 | > 79.5 | 5 (≈ 1.97 µg/mL) | > 79.5 | 1.2 (≈ 0.472 µg/mL) | 9.9 (≈ 3.9 µg/mL) | – |
| C[C@@H]1[C@H](O)[C@@H](C)/C=C/C=C/C=C/C=C/C=C/C=C/C=C/[C@H](O[C@@H]2O[C@H](C)[C@@H](O)[C@H](N)[C@@H]2O)C[C@@H]2O[C@](O)(C[C@@H](O)C[C@@H](O)[C@H](O)CC[C@@H](O)C[C@@H](O)CC(=O)O[C@H]1C)C[C@H](O)[C@H]2C(=O)O [AMPHOTERICIN B] | – | – | – | – | – | – | – | – | – | 2.1 (≈ 1.94 µg/mL) | – | 16.9 (≈ 15.6 µg/mL) | 4.2 (≈ 3.88 µg/mL) | MIC ([3]; read-out: MIC100): 2.1 µM (≈ 1.94 µg/mL); MIC [4]: 1.1 µM (≈ 1.02 µg/mL); MIC ([5]; read-out: MIC100): 2.1 µM (≈ 1.94 µg/mL); MIC [8]: 2.1 µM (≈ 1.94 µg/mL); hemolysis at 1 h, 1.95 ug/ml [14]: 1.7%; hemolysis at 1 h, 3.9 ug/ml [15]: 3.4%; hemolysis at 1 h, 7.8 ug/ml [16]: 3.7%; hemolysis at 1 h, 15.6 ug/ml [17]: 32%; hemolysis at 1 h, 31.3 ug/ml [18]: 80%; hemolysis at 1 h, 125 ug/ml [19]: 92.6%; hemolysis at 1 h [20]: 90.3%; viability [21]: 30%; viability [22]: 30% |
| CCCCCC(O)(Cn1cncn1)c1cccc(Cl)c1 (configuration not stated) | 106 (≈ 31.3 µg/mL) | > 106 | 13.3 (≈ 3.91 µg/mL) | 6.6 (≈ 1.94 µg/mL) | 6.6 (≈ 1.94 µg/mL) | > 106 | > 106 | > 106 | > 106 | > 106 | 13.3 (≈ 3.91 µg/mL) | 0.2 (≈ 0.0588 µg/mL) | 1.6 (≈ 0.47 µg/mL) | – |
| N[n+]1cnn(CC(=O)c2ccc(Cl)cc2Cl)c1 | > 102 | > 102 | > 102 | > 102 | > 102 | > 102 | > 102 | > 102 | > 102 | > 102 | > 102 | > 102 | > 102 | – |
| CCCC(O)(Cn1cncn1)c1ccc(F)cc1F (configuration not stated) | 117 (≈ 31.3 µg/mL) | 58.4 (≈ 15.6 µg/mL) | 58.4 (≈ 15.6 µg/mL) | 29.2 (≈ 7.8 µg/mL) | 117 (≈ 31.3 µg/mL) | 14.6 (≈ 3.9 µg/mL) | > 117 | 14.6 (≈ 3.9 µg/mL) | 0.22 (≈ 0.0588 µg/mL) | 0.22 (≈ 0.0588 µg/mL) | > 117 | 29.2 (≈ 7.8 µg/mL) | 58.4 (≈ 15.6 µg/mL) | – |
